The data set is described as follows: Toxicity liver stage against HepG2, at 10uM. Type of data set: cell-based. Details: test concentration 10 uM, cell line HepG2-A16-CD81EGFP. The following applies: human, HepG2-A16-CD81EGFP cells; read-out: INHIBITION
The procedure, abridged:
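Uninfected HepG2-A16-CD81EGFP cells, 3 × 10^3 per well, 1536-well, plated on prespotted compound at 10 μM final, parasite-free screening media added to match infected plates; puromycin 10 μM positive, DMSO 0.5% negative; run in parallel with 48 h PbLuc assay at 37 °C, 5% CO2; viability by CellTiter-Glo luminescence, normalized to controls.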

Here are results for 96 compounds from ChEMBL document CHEMBL4513216, “Probing the Open Global Health Chemical Diversity Library for Multistage-Active Starting Points for Next-Generation Antimalarials” (ACS Infect Dis, 2020).

Consider `CCN1CC2(CC1=O)CN(Cc1cccs1)CCN(C(=O)C(C)C)C2` (stereo unspecified), for which the cytotoxicity at 10 µM is -13.9%.

`CN(C)C1COC2(CCN(Cc3ccncc3)CC2)C1` (stereo unspecified): the cytotoxicity at 10 µM is -69.2%.

Turning to `CCc1n[nH]c(C2CN(C(=O)CCc3cscn3)CCO2)n1` (stereo unspecified), the cytotoxicity at 10 µM is -8.42%.

Consider `Cc1ccc(S(=O)(=O)NC[C@H]2OC[C@@H](NCc3cccnc3)[C@@H]2O)cc1`, for which the cytotoxicity at 10 µM came to 1.32%. As for `COc1c(CNC(c2cccc(F)c2)c2nccn2C)c(C)nn1C` (stereo unspecified), the cytotoxicity at 10 µM was -9.19%.

For the compound `Cc1cnc(C(=O)N2C[C@@H]3[C@@H](C2)OCC(=O)N3CC2CCCC2)cn1`, the cytotoxicity at 10 µM was -3.78%. For `CS(=O)(=O)CCCSCc1ccc(Br)c(F)c1` the value was 4.64%.

For the compound `Cc1cnc(C(=O)N2CC[C@@H]3CN(c4ncccn4)CCO[C@@H]3C2)cn1`, the cytotoxicity at 10 µM is -75.2%. For the compound `Cc1nc(CN2CCCC(N(C)c3ccc(C#N)cn3)C2)no1` (stereo unspecified), the cytotoxicity at 10 µM is -6.76%. Next, `O=c1c(NCc2ccncc2)c(NCC(O)CN2CCOCC2)c1=O` (stereo unspecified): -44%; `Cc1ccc(-c2ccnc(NC(c3ncccc3C)C3CC3)n2)c(C)n1` (stereo unspecified): 0.656%; `CCc1n[nH]c(C2CN(C(=O)c3ccnc(N(C)C)c3)CCO2)n1` (stereo unspecified): 6.66%. `Cc1ccc(NC(=O)CNC(C)CN2CCOCC2)c(F)c1` (stereo unspecified): the cytotoxicity at 10 µM is -51.8%. For the compound `O=C(O)c1ccc(COc2cccc(Cl)c2)s1`, the cytotoxicity at 10 µM is 8.96%. Turning to `Cc1cc(-n2cncn2)ccc1C(=O)Nc1ccc(N2CCCC2)cn1`, the cytotoxicity at 10 µM came to 7.26%. For `Cn1cc(-c2ncc(C(=O)NCCCn3ccccc3=O)s2)cn1`, the cytotoxicity at 10 µM came to 4.13%.

Take `O=C(N[C@@H]1CCN(C(=O)C2CCOCC2)C[C@H]1O)c1ccccn1`: the cytotoxicity at 10 µM is -2.88%. Take `CN(C)C[C@H]1OC[C@@H]2CCN(C(=O)c3cccn3C)C[C@@H]21`: the cytotoxicity at 10 µM is -2.29%. For `CCn1ccnc1CN(C)CC1CCCN1c1cccnn1` (stereo unspecified), the cytotoxicity at 10 µM was -0.0722%. For the compound `Cc1ccc(C)c2c(O)cc(CNCCNC(=O)C(C)C)nc12`, the cytotoxicity at 10 µM is -8.14%. As for `CO[C@H]1C(=O)N(C)C2(CCNCC2)[C@@H]1C(=O)Nc1ccccc1`, the cytotoxicity at 10 µM worked out at 6.17%.

For `CCOCC1CN(Cc2ccncc2)Cc2nn(C)cc21` (stereo unspecified), the cytotoxicity at 10 µM was -79.8%. For `CSc1ccc(CNC2CCCc3c2cnn3C)cc1` (stereo unspecified) the value was 0.684%; for `Cc1c(C(=O)N2CC(Cc3nccc4ccn(C)c34)C2)cnn1C`, -26.3%. In the case of `Cc1ccc(CNCc2cccc3cn[nH]c23)c(OC2CCOC2)c1` (stereo unspecified), the cytotoxicity at 10 µM turned out to be 9.6%. Next, `COc1ccc(Br)cc1CCC(=O)N1CCSCC1`: 5.48%. With `CCc1nc(CNC(=O)c2ccc(C(C)N3CCCCC3)o2)cc(=O)[nH]1` (stereo unspecified), the cytotoxicity at 10 µM is -13.6%. Take `Cn1cc(CC2CCN(C(=O)NCCCc3ccc(O)cc3)C2)cn1` (stereo unspecified): the cytotoxicity at 10 µM came out at 0.557%. Next, `CC(=O)N1CCN(C(=O)c2cccc(OCc3cscn3)c2)CC1`: -7.57%.

On to `Cc1ccc(C)c(CC(=O)Nc2cccc(C(=O)N(C)C)n2)c1`, for which the cytotoxicity at 10 µM is -6.56%.

Consider `Cc1cc(-c2cnc(N3CCSCC3)nc2C(C)C)on1`, for which the cytotoxicity at 10 µM was 16.8%. Next, `c1cc(CN2CCc3nc(N4CCOCC4)nc(NC4CC4)c3C2)co1`: 12%. As for `Cc1cccc2c1OCCC2NCc1c(C(C)C)nn(C)c1N(C)C` (stereo unspecified), the cytotoxicity at 10 µM came out at 0.423%.

`CCCc1noc(-c2cn(CC(=O)N(CC)CC)nn2)n1`: the cytotoxicity at 10 µM was 3.35%. On to `CCCc1noc(CCC(=O)N2CCCC2Cn2cc(C)cn2)n1` (stereo unspecified), for which the cytotoxicity at 10 µM is -1.11%.

As to `CC(CNC(=O)c1ccc(Cl)cc1I)N1CCCC1` (stereo unspecified), the cytotoxicity at 10 µM is -5.69%. As for `N#CCSCCCN1CCN(C(=O)c2ccc(Cl)cc2)CC1`, the cytotoxicity at 10 µM is -10.3%. Take `CN(Cc1cc(F)cc2cccnc12)CC1CCN(CCO)CC1`: the cytotoxicity at 10 µM amounted to 1.9%. As to `CSc1ncccc1C(=O)N1CCC2(CC1)c1nc[nH]c1CCN2C`, the cytotoxicity at 10 µM is 52.6%. With `CC1CCCCN1CCN(C)C(=O)c1cc(CN2CCC(O)CC2)on1` (stereo unspecified), the cytotoxicity at 10 µM amounted to 1.14%. As for `O=C(c1ccc(Cn2cc(Br)cn2)cc1)N1CCOCC1`, the cytotoxicity at 10 µM is -13.6%. For `CC(=O)N[C@@H]1CN(Cc2ccco2)C[C@H]1c1ccc(C)o1`, the cytotoxicity at 10 µM was -3.33%.

`Cn1c(C(=O)NCC2(N)CCCC2)cc2ccccc21`: the cytotoxicity at 10 µM was found to be 7.8%. For `CCC(=O)N1CCN(Cc2cnc(C)nc2)[C@H]2CS(=O)(=O)C[C@H]21` the value was 12.3%.

On to `Cc1cnc(CN(C)C2CCCN(c3cccnn3)C2)cn1` (stereo unspecified), for which the cytotoxicity at 10 µM turned out to be 10.4%.

On to `O=C(CN1CCC(C(=O)c2cc(F)ccc2F)CC1)NC1CC1`, for which the cytotoxicity at 10 µM was -6.04%.

As for `COc1ncccc1CN1C[C@@H]2C[C@@H](C(=O)NCC3CC3)N(C)[C@@H]2C1`, the cytotoxicity at 10 µM turned out to be 1.2%. Take `c1cnc2c(c1)cc([C@H]1CCCO1)n2CCN1CCCC1`: the cytotoxicity at 10 µM was 0.975%. Next, `Cc1cnc(N)c(C(=O)C2CCN(C(=O)C3CCC3)CC2)c1`: -23.1%; `CC(C)c1nc2c(n1C)CCN(Cc1nc(-c3ccsc3)no1)C2`: -6.46%.

Take `CN1CCCC(c2nccnc2-c2cccc(Cl)c2)C1` (stereo unspecified): the cytotoxicity at 10 µM was determined as 3.57%. On to `Cc1nc(CCNC(=O)NCC(c2ccco2)N(C)C)cs1` (stereo unspecified), for which the cytotoxicity at 10 µM was 7.26%. As for `CCC(CNC(=O)c1ccc(Br)o1)N1CCc2ccccc2C1` (stereo unspecified), the cytotoxicity at 10 µM is -20.5%. With `CN(Cc1ccoc1)C(=O)C1CCN(C(=O)C2CCCC2)CC1`, the cytotoxicity at 10 µM was -7.77%. With `CCSc1ncc(CN2CCN(c3ccc(C#N)cc3)C(=O)C2)cn1`, the cytotoxicity at 10 µM was -2.54%.

In the case of `CN(C)C(C(=O)N1CC(Oc2ccccc2F)C1)c1ccc(F)cc1` (stereo unspecified), the cytotoxicity at 10 µM turned out to be 1.28%. In the case of `COC1CCN(C(=O)Cn2ccc3ccccc32)CC1`, the cytotoxicity at 10 µM is -12.7%. Regarding `CCCOc1ccccc1NCC(=O)Nc1ccc(CC)cc1`, the cytotoxicity at 10 µM stood at 6.37%. Regarding `COc1ccc(Br)cc1CCC(=O)N1CCCC1`, the cytotoxicity at 10 µM was -4.2%.

Consider `O=c1[nH]c2cn(-c3cccc(F)c3)c(=O)n2n1Cc1ccc(Cl)cc1`, for which the cytotoxicity at 10 µM was 8.53%. Next, `CC(C)(C)n1cc(NCc2cscn2)cn1`: -6.08%; `CC(C)[C@@H]1CN(c2ncc(F)cn2)C[C@H]1NC(=O)N(C)C`: -4.03%; `Cc1cc(=O)[nH]c(=O)n1COCc1ccccc1`: -12.5%. Next, `CCCn1nccc1NC(=O)CN1CCCC1c1c(C)nn(C)c1C` (stereo unspecified): -2.7%; `CCn1cc2[nH]c(OC)c(CNC(=O)C3CCS(=O)(=O)CC3)cc-2c1=O`: 4.93%. For the compound `CNS(=O)(=O)CC(=O)N1CCCc2cc(C(C)C)ccc21`, the cytotoxicity at 10 µM stood at 11.8%. As for `COCc1cc(NCCc2ccc(S(N)(=O)=O)cc2)n2nccc2n1`, the cytotoxicity at 10 µM was found to be 6.45%. For the compound `Cc1ccc(CN2CCc3ncnc(OC(C)C)c3CC2)s1`, the cytotoxicity at 10 µM is 22.8%.

`CNC(=O)Cc1ccc(NC(=O)NCc2nc(C)sc2C)cc1`: the cytotoxicity at 10 µM was -4.36%.

As for `COc1ccc(C[C@H]2CN(C(=O)c3cnoc3)CC[C@@H]2OC)cc1`, the cytotoxicity at 10 µM stood at 4.09%. For `O=C(c1ccccn1)N1C[C@@H](OCc2cccnc2)[C@H]2OCCC[C@@H]21` the value was -0.187%. Next, `CN(Cc1cc[nH]n1)C(C(=O)O)c1ccc(Cl)cc1` (stereo unspecified): 0.595%; `CC(=O)N1CCN(C(=O)c2ccc(-c3cccc(C)c3)[nH]c2=O)CC1`: 3.64%; `O=C(Cc1ccsc1)N1CCCCC1c1ccn2ccnc2n1` (stereo unspecified): -9.91%.

On to `O=C1NCCCN1Cc1nc(-c2ccc(N3CCCCC3)cc2)no1`, for which the cytotoxicity at 10 µM amounted to 3.24%. Regarding `COc1ncnc(N)c1CNCCc1ccccc1`, the cytotoxicity at 10 µM is -3.15%. Turning to `O=C(NCCNc1ncccn1)N1CCCC(C(F)(F)F)C1` (stereo unspecified), the cytotoxicity at 10 µM was 1.05%.

For the compound `CC(C)N(C)Cc1cc(=O)n2c(n1)CN(C(=O)c1cnccn1)CCC2`, the cytotoxicity at 10 µM was -3.02%.

Take `COc1cccc(CSc2nnc(C)n2CC(N)=O)c1`: the cytotoxicity at 10 µM amounted to 3.59%.

As for `C=C(C)CNc1nc(CS(=O)(=O)c2ccccc2)cs1`, the cytotoxicity at 10 µM was -8.37%. For `CC(C)[C@@H](C)NC(=O)N1CCn2nc(C(=O)NCCN(C)C)cc2C1`, the cytotoxicity at 10 µM came to 2.62%. In the case of `CC(=O)Nc1ccc(C(=O)Nc2cnc3n2CCCC3)c(C)c1`, the cytotoxicity at 10 µM was -1.14%.

As for `Cc1ccccc1OCC(O)CN1CCC(Cn2cccn2)CC1` (stereo unspecified), the cytotoxicity at 10 µM is -0.972%. For the compound `Cc1cccc(N2CC3(CCN(c4nncs4)C3)CC2=O)c1` (stereo unspecified), the cytotoxicity at 10 µM was found to be 0.179%. Turning to `CN(C)C(=O)Cc1ccccc1NCc1nc(Cc2ccccc2)no1`, the cytotoxicity at 10 µM stood at 1.9%. Next, `Cc1cc(C2CCCN(C(=O)COc3ccccc3F)C2)n[nH]1` (stereo unspecified): 7.45%. Next, `COCCN(Cc1ccoc1)S(=O)(=O)c1cccc(C(F)(F)F)c1`: 3.17%; `CCOc1ccc(N(C)Cc2nnc(C3CC3)o2)cc1`: 8.17%. Next, `COc1ccccc1N1CCN(C(=O)Cn2nc(C)c(C)c2C)C(C)C1` (stereo unspecified): 2.96%; `CC(C)Oc1ncnc2c1CCN(Cc1ccc(F)cc1)CC2`: 5.68%; `N#Cc1cccc(C(=O)N2CCc3ncc(Cn4cccn4)n3CC2)c1`: 5.84%. With `Cc1nn(C)c(N(C)C)c1CNCc1ccc(Cn2cccn2)cc1`, the cytotoxicity at 10 µM was determined as 3.73%. Next, `NC(=O)c1cnn2c1NCC(CNCCCc1ccccc1)C2` (stereo unspecified): -9.24%; `Cc1csc(CNC(=O)NCCc2ccc3c(c2)OCCO3)n1`: 4.74%.

As for `Cc1nccn1-c1cccc(C2CCCN2)n1` (stereo unspecified), the cytotoxicity at 10 µM was found to be 10.6%.

As to `COc1ccccc1-n1c(CC(C)C)nnc1SCC(=O)O`, the cytotoxicity at 10 µM is -6.71%.
